We go through five compounds from ChEMBL document CHEMBL3779892, “Increasing the binding affinity of VEGFR-2 inhibitors by extending their hydrophobic interaction with the active site: Design, synthesis and biological evaluation of 1-substituted-4-(4-methoxybenzyl)phthalazine derivatives” (Eur J Med Chem, 2016).

The structures appear in SMILES notation.

A short description of data set [1]: Growth inhibition of human DU145 cells at 10 uM after 48 hrs by sulforhodamine B assay. Particulars: DU-145, 48 h, read-out: GI. It is filed as functional. The method, boiled down: (§1)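 Run at NCI on the 60-line panel. Cells grown in RPMI 1640 with 5% FBS and 2 mM L-glutamine, plated at 5000–40,000 cells/well by doubling time, and held 24 h at 37 °C before dosing. Drug (DMSO stock) given at a single final 10 µM in triplicate wells for 48 h. Adherent cells fixed with cold TCA (10% final), suspension cells with 16% TCA. SRB stain read at 515 nm. Percent growth from Tz, C and Ti.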
(In SRB staining, fixed cells bind dye roughly in proportion to their protein.)

The subject of the next data set is NCI-H522. Description: Growth inhibition of human NCI-H522 cells at 10 uM after 48 hrs by sulforhodamine B assay. Conditions: NCI-H522, 48 h, read-out: GI. It is filed as functional. The method, boiled down:
as §1

The test system of the next data set is NCI-H226. Description: Growth inhibition of human NCI-H226 cells at 10 uM after 48 hrs by sulforhodamine B assay. Conditions: NCI-H226, 48 h, read-out: GI. It is filed as functional. A digest of the protocol:
as §1

Data set [2] is described as follows: Growth inhibition of human SNB75 cells at 10 uM after 48 hrs by sulforhodamine B assay. Format: functional. Conditions: SNB-75, 48 h, read-out: GI. The method, boiled down:
as §1

A further data set relates to MDA-MB-435. Description: Growth inhibition of human MDA-MB-435 cells at 10 uM after 48 hrs by sulforhodamine B assay. Format: functional. Conditions: MDA-MB-435, 48 h, read-out: GI. A digest of the protocol:
as §1

The nature of data set [3]: Growth inhibition of human HOP62 cells at 10 uM after 48 hrs by sulforhodamine B assay. It is filed as functional. Conditions: HOP-62, 48 h, read-out: GI. The method, boiled down:
as §1

Data set [4] in a line: Growth inhibition of human OVCAR3 cells at 10 uM after 48 hrs by sulforhodamine B assay. It is filed as functional. Conditions: OVCAR-3, 48 h, read-out: GI. The method, boiled down:
as §1

The subject of the next data set is U-251. Description: Growth inhibition of human U251 cells at 10 uM after 48 hrs by sulforhodamine B assay. It is filed as functional. Conditions: U-251, 48 h, read-out: GI. A digest of the protocol:
(§2)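 NCI-60 panel, adherent cells grown in RPMI 1640 with 5% FBS and 2 mM L-glutamine, plated at 5000–40,000 cells/well and preincubated 24 h at 37 °C, 5% CO2. 10 µM final compound from DMSO stock, triplicate wells, 48 h. Fixed with cold TCA (10% final, 60 min, 4 °C) and stained with 0.4% SRB. Absorbance read at 515 nm; growth calculated against time-zero and control wells.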

The test system of the next data set is T47D. Description: Growth inhibition of human T47D cells at 10 uM after 48 hrs by sulforhodamine B assay. Format: functional. Particulars: read-out: GI. A digest of the protocol:
as §2

The nature of data set [5]: Growth inhibition of human MOLT4 cells at 10 uM after 48 hrs by sulforhodamine B assay. Particulars: MOLT-4, 48 h, read-out: GI. It is filed as functional. A digest of the protocol:
as §1

Data set [6] can be described thus: Growth inhibition of human UACC257 cells at 10 uM after 48 hrs by sulforhodamine B assay. Particulars: UACC-257, 48 h, read-out: GI. It is filed as functional. A digest of the protocol: as §2
Another data set concerns MDA-MB-231. Description: Growth inhibition of human MDA-MB-231 cells at 10 uM after 48 hrs by sulforhodamine B assay. It is filed as functional. Particulars: MDA-MB-231, 48 h, read-out: GI. The method, boiled down: as §1
Data set [7] is described as follows: Growth inhibition of human NCI-ADR-RES cells at 10 uM after 48 hrs by sulforhodamine B assay. It is filed as functional. Particulars: read-out: GI. A digest of the protocol: as §1
A short description of data set [8]: Growth inhibition of human UACC62 cells at 10 uM after 48 hrs by sulforhodamine B assay. It is filed as functional. Conditions: UACC-62, 48 h, read-out: GI. A digest of the protocol: as §2
Data set [9] is described as follows: Growth inhibition of human TK10 cells at 10 uM after 48 hrs by sulforhodamine B assay. Format: functional. Conditions: TK-10, 48 h, read-out: GI. The method, boiled down: as §2
Data set [10] in a line: Growth inhibition of human Caki1 cells at 10 uM after 48 hrs by sulforhodamine B assay. It is filed as functional. Conditions: CAKI-1, 48 h, read-out: GI. A digest of the protocol: as §1
The test system of a further data set is NCI-H23. Description: Growth inhibition of human NCI-H23 cells at 10 uM after 48 hrs by sulforhodamine B assay. Conditions: NCI-H23, 48 h, read-out: GI. It is filed as functional. A digest of the protocol:
as §1

The subject of the next data set is NCI-H322M. Description: Growth inhibition of human NCI-H322M cells at 10 uM after 48 hrs by sulforhodamine B assay. Conditions: read-out: GI. It is filed as functional. A digest of the protocol:
as §1

The target in a further data set is serum albumin (Bos taurus, UniProt P02769). Description: Binding affinity to bovine serum albumin at pH 7.4 at 25 degC by equilibrium dialysis method. Format: ADME. Conditions: cattle, read-out: PB (converted). (In general: In equilibrium dialysis only unbound substance equilibrates across the membrane.)
The test system of a further data set is A498. In words: Growth inhibition of human A498 cells at 10 uM after 48 hrs by sulforhodamine B assay. Particulars: A498, 48 h, read-out: GI. Format: functional. The method, boiled down: as §1
Data set [11] can be described thus: Growth inhibition of human Hs 578T cells at 10 uM after 48 hrs by sulforhodamine B assay. It is filed as functional. Particulars: read-out: GI. A digest of the protocol: as §1
In the next data set the test system is 786-0. Description: Growth inhibition of human 786-0 cells at 10 uM after 48 hrs by sulforhodamine B assay. It is filed as functional. Conditions: 786-0, 48 h, read-out: GI. A digest of the protocol:
as §1

Data set [12] can be described thus: Growth inhibition of human IGROV1 cells at 10 uM after 48 hrs by sulforhodamine B assay. It is filed as functional. Particulars: IGROV-1, 48 h, read-out: GI. The method, boiled down:
as §1

Data set [13] in a line: Growth inhibition of human SF539 cells at 10 uM after 48 hrs by sulforhodamine B assay. It is filed as functional. Particulars: SF-539, 48 h, read-out: GI. The method, boiled down: as §1

Sequence of serum albumin (P02769 whole entry): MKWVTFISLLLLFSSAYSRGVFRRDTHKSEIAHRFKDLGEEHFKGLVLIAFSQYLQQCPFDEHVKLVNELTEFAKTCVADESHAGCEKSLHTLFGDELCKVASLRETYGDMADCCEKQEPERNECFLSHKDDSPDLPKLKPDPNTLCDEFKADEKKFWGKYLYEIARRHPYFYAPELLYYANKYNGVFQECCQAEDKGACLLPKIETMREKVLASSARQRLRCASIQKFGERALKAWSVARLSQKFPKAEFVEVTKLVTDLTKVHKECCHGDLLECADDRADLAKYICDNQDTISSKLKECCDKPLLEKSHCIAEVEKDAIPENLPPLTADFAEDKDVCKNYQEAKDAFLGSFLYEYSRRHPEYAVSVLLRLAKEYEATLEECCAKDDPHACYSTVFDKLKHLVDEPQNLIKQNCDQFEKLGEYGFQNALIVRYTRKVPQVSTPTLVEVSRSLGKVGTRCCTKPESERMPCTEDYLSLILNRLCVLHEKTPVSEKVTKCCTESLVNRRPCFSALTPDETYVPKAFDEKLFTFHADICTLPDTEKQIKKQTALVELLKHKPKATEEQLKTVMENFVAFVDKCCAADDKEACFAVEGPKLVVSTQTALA

For the compound `COc1ccc(Cc2nnc(Nc3ccc(NC(=O)Nc4ccc(OC)cc4)cc3)c3ccccc23)cc1`, the inhibition of growth at 10 µM in data set [1] was below 30%; in the data set with NCI-H522, 36%; with NCI-H226 it was below 30%; in data set [2] it was 50%; in the data set with MDA-MB-435 it was below 30%; in [3] it was 33%. For the same compound, the inhibition of growth at 10 µM is below 30% in data set [4]; 49% with U-251; 42% in the data set with T47D; 47% in [5]; below 30% in data set [6]; 46% in the data set on MDA-MB-231. Besides, the inhibition of growth at 10 µM (in data set [7]; in data set [8]; in data set [9]; in [10]; in the data set on NCI-H23; in the data set with NCI-H322M) was below 30% in each case. The inhibition of growth at 10 µM in the data set on A498 was below 30%; in data set [11], 96%; in the data set on 786-0, 63%; in data set [12] it was below 30%; in [13] it was 49%. The fraction unbound at serum albumin is 0.921.

On to `COc1ccc(Cc2nnc(Nc3ccc(NC(=O)Nc4ccc(Cl)c(C(F)(F)F)c4)cc3)c3ccccc23)cc1`, for which the inhibition of growth at 10 µM was below 30% in data set [1]; 68% in the data set with NCI-H522; below 30% in the data set on NCI-H226; 50% in data set [2]; 35% in the data set on MDA-MB-435; below 30% in data set [3]. In addition, the inhibition of growth at 10 µM in data set [4] was 78%; in the data set with U-251, 51%; in the data set with T47D it was 47%; in [5], 50%; in data set [6], below 30%; with MDA-MB-231, 41%. For the same compound, the inhibition of growth at 10 µM is 67% in data set [7]; below 30% in data set [8]; below 30% in data set [9]; below 30% in data set [10]; below 30% in the data set with NCI-H23; 30% in the data set on NCI-H322M. For the same compound, the inhibition of growth at 10 µM in the data set on A498 is below 30%; in [11] it was 48%; in the data set on 786-0 it was 62%; in [12], 53%; in data set [13] it was below 30%.

With `COc1ccc(Cc2nnc(Nc3ccc(NC(=O)Nc4ccccc4)cc3)c3ccccc23)cc1`, the inhibition of growth at 10 µM in [1] is below 30%; in the data set with NCI-H522, 48%; in the data set with NCI-H226, below 30%; in data set [2], below 30%; with MDA-MB-435, below 30%; in data set [3], below 30%. The inhibition of growth at 10 µM in [4] is below 30%; in the data set on U-251, 32%; with T47D it was 41%; in [5] it was 30%; in data set [6] it was below 30%; in the data set with MDA-MB-231, 31%. The inhibition of growth at 10 µM (in data set [7]; in data set [8]; in [9]; in data set [10]; in the data set on NCI-H23; in the data set on NCI-H322M) was below 30% each time. Besides, the inhibition of growth at 10 µM was below 30% with A498; 33% in [11]; 36% with 786-0; below 30% in data set [12]; below 30% in data set [13].

In the case of `COc1ccc(Cc2nnc(Nc3ccc(NC(=O)Nc4cccc(OC)c4)cc3)c3ccccc23)cc1`, the inhibition of growth at 10 µM (in data set [1]; in the data set on NCI-H522; in the data set with NCI-H226; in [2]; in the data set with MDA-MB-435; in data set [3]) was below 30% each time. The inhibition of growth at 10 µM in data set [4] was below 30%; with U-251, 32%; in the data set with T47D, below 30%; in data set [5] it was below 30%; in data set [6], below 30%; in the data set on MDA-MB-231, below 30%. Also, the inhibition of growth at 10 µM (in data set [7]; in data set [8]; in data set [9]; in data set [10]; in the data set with NCI-H23; in the data set with NCI-H322M) was below 30% each time. Moreover, the inhibition of growth at 10 µM with A498 is below 30%; in [11] it was 50%; in the data set with 786-0, 42%; in data set [12], below 30%; in [13], 35%.

On to `COc1ccc(Cc2nnc(Nc3ccc(NC(=O)Nc4cccc(Cl)c4)cc3)c3ccccc23)cc1`, for which the inhibition of growth at 10 µM in data set [1] was below 30%; in the data set with NCI-H522, 57%; in the data set on NCI-H226, below 30%; in [2], below 30%; in the data set on MDA-MB-435, below 30%; in [3], below 30%. Besides, the inhibition of growth at 10 µM in [4] was below 30%; in the data set with U-251 it was below 30%; in the data set with T47D, 39%; in data set [5] it was below 30%; in [6] it was below 30%; in the data set on MDA-MB-231, below 30%. Besides, the inhibition of growth at 10 µM (in [7]; in [8]; in data set [9]; in data set [10]; in the data set with NCI-H23; in the data set with NCI-H322M) was below 30% throughout. The inhibition of growth at 10 µM in the data set on A498 was below 30%; in data set [11] it was below 30%; with 786-0, 35%; in data set [12], below 30%; in [13], below 30%.
